High-throughput results (PubChem BioAssay)
The list is not random: actives were taken first. Their share in the collection is about 2%.
Rpn11 inh: Rpn11 (PSMD14) deubiquitinase inhibitors, primary screen, biochemical, fluorescence polarization, uHTS; inhibition, % at 20 µM; AID 588493, 2011; 0.59% of 360,000 active; human 26S proteasome, Ub4-pepOG fluorescence polarization; 20S core pre-blocked with epoxomicin;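 active = inhibition at 20 µM, scaled to each plate's controls, above about 33%, limit read from the data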
Target sequence (O00487 whole entry, looked up): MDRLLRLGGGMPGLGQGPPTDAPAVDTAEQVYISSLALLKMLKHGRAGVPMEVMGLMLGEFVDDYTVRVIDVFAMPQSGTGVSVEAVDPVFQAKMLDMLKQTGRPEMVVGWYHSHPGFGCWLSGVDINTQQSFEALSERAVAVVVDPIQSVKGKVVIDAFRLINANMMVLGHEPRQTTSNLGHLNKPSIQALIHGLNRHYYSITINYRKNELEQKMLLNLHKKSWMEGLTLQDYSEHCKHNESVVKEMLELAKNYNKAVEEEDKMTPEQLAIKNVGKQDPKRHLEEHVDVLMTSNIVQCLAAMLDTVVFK
HNF4A DNA FP: change in binding of human HNF4A to DNA, primary screen, biochemical, fluorescence polarization, FITC-DNA; 0.3% of 360,000 active; 1 h; Hepatocyte nuclear factor 4-alpha (Homo sapiens), P41235; activity change, % at 10 µM; in the data active = activity change above about 30%, passing the limit was not always enough
CSN deneddyl inh: inhibitors of CSN-mediated cullin deneddylation, primary screen, biochemical, fluorescence polarization, uHTS; Purified CSN, SCF-Nedd8-OG deneddylation; inhibition, % at 12.5 µM; 0.38% of 360,000 active; AID 651999, 2013; COP9 signalosome complex subunit 5 (Homo sapiens), Q92905;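 active = pattern-corrected inhibition above about 35%, with an unprinted fluorescence ratio check between 0.5 and 1.5, limit read from the data, passing the limit was not always enough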
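Assay system: purified human Csn5 enzyme expressed in HEK293T cells; measure: % inhibition; also added: SCFSkp2-Nedd8OG substrate at 10 nM final; technique: fluorescence polarization; times: reaction 90 min, room temperature; medium: Tris buffer pH 7.5, NaCl, DTT, Tween-20, trehalose, ovalbumin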
SENP1 inh: human SENP1 catalytic domain inhibitors, primary screen, biochemical, FRET, uHTS | recombinant SENP1 catalytic domain, CyPet-SUMO1-YPet FRET cleavage | inhibition, % at 10 µM | Sentrin-specific protease 1 (Homo sapiens), Q9P0U3 | 0.21% of 360,000 active;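 active = inhibition at least 30% at 10 µM, raw YFP signal under a set limit, fluorescence ratio 0.5 to 1.5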
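Test system: recombinant human SENP1 catalytic domain, His6-tagged / Medium: pH 8 Tris buffer with EDTA, NaCl, BME, BSA, NP40, catalase / Also added: SUMO1 FRET substrate flanked by Cypet and Ypet, 25 nM / Times: 50 min reaction at room temperature / Signal: FRET, CFP and YFP emission / Control set: no-enzyme low control and enzyme-plus-DMSO high control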
ATG4B inh: ATG4B protease inhibitors, primary screen, biochemical, fluorescence, uHTS; AID 504462, 2011; 0.51% of 340,000 active; inhibition, % at 8.33 µM; ATG4B cleavage of LC3-PLA2, NBD-HPC fluorescence, 1 h
Target sequence (Q9Y4P1 whole entry, looked up): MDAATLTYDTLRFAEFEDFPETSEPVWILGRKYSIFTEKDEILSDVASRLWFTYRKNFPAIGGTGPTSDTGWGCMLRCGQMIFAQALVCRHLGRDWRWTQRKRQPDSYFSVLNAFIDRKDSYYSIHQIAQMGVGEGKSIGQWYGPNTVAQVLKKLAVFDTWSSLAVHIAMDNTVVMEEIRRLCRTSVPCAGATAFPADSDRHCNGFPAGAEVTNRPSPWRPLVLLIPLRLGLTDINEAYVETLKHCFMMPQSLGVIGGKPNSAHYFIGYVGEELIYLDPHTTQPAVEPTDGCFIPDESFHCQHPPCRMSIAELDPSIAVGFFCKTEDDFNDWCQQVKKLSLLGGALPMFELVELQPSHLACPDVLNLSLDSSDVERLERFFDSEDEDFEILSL
TPT1 inhibitor: Candida albicans TPT1 enzyme inhibitors, primary screen, biochemical, fluorescence polarization | recombinant caTPT1, FP RNA substrate dephosphorylation | 0.81% of 300,000 active | inhibition, % at 5 µM | tRNA 2'-phosphotransferase TPT1 (Candida albicans SC5314) | AID 1962, 2009;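 active = inhibition above the mean of all tested compounds plus 3 SD, set per screening campaign, cut at about 24% in these data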
Rpn11 inh conf: Rpn11 (PSMD14) deubiquitinase inhibitors, confirmation, biochemical, fluorescence polarization, single concentration; shares compounds with Rpn11 inh; purified human 26S proteasome, Ub4-pepOG fluorescence polarization; proteasome pretreated with epoxomicin; inhibition, % at 20 µM; 29% of 1,900 active; AID 602318, 2012
MMP-2 inh: MMP-2 enzyme inhibition, confirmation, counter-screen for RPN11 inhibitor project, biochemical, fluorescence, single concentration | shares compounds with Rpn11 inh | 4% of 1,900 active | recombinant MMP-2, FRET peptide cleavage fluorescence | inhibition, % at 20 µM | AID 602330, 2012;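 also: human MMP-2 activated beforehand with APMA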
Thrombin FP: bovine thrombin protease inhibition, confirmation, counter-screen for Rpn11 inhibitor project, biochemical, fluorescence polarization, single concentration. shares compounds with Rpn11 inh. bovine thrombin cleavage of Ub4-pepOG. inhibition, % at 20 µM. 13% of 1,900 active. AID 602333, 2012;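 active = mean inhibition at least 40% at 20 µM, or signal 3 deviations below plate average, so some actives read negative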
Hits are given with their value; - = inactive; . = not tested or not shown; + = active, no number. Rule as the data show it, unless noted: active = inhibition above about 40%; inactive = the rest.

SMILES	Rpn11 inh	HNF4A DNA FP	CSN deneddyl inh	SENP1 inh	ATG4B inh	TPT1 inhibitor	Rpn11 inh conf	MMP-2 inh	Thrombin FP
CCOc1ccc2nc(SCC(=O)c3ccc(Cl)s3)sc2c1	56	-	-	-	-	-	-	-	-
CCOC(=O)c1c(C)nc2c(c1-c1cc(OC)ccc1OC)C(=O)c1ccccc1-2	-	-	-	-	-	-	.	.	.
S=c1[nH]nc(-c2cc(-c3ccccc3)n[nH]2)n1/N=C/c1ccc(Cl)c(Cl)c1	58.5	-	71.6	-	-	-	54.7	-	-
Cc1cc(C)n(C(=O)CNC(=O)/C=C/c2ccccc2)n1	72	-	-	-	-	-	-	-	-
O=c1cc(-c2c(F)c(F)c(F)c(F)c2F)oc2ccccc12	-	-	-	-	-	-	.	.	.
CC(=O)c1c(C)[nH]c(C(=O)CN2C(=O)NC3(CCCCC3C)C2=O)c1C (stereo not given)	-	-	-	-	-	.	.	.	.
N#Cc1cc(C#N)c(SCC(=O)N2CC(=O)Nc3ccccc32)nc1N	43	-	-	-	-	.	-	-	-
CCOC(=O)c1c(C)[nH]c(C(=O)N2CCN(C(=O)OCC)CC2)c1C	-	-	-	-	-	-	.	.	.
Cc1cc(C)nc(NC(C)(C)C(=O)O)n1	71	47	-	-	-	-	-	-	-
S=C(c1cn(CCOc2cccc3ccccc23)c2ccccc12)N1CCCC1	46.0	-	-	-	-	-	51.8	-	-
CCCC(=O)Nc1sc2c(c1C#N)CCCC2	-	-	-	-	-	-	.	.	.
CCOc1cc(/C=N/NC(N)=O)cc(Br)c1OCc1ccccc1	-	-	-	-	-	-	.	.	.
C[C@H](NC(=O)c1ncn2c1c(=O)[nH]c1ccc(Br)cc12)c1ccccc1	+	-	-	-	.	.	-	-	-
CCCCCCSc1ccc(-c2nc3ccc(Cl)cn3c2NCCCC)cc1OC	36	-	-	-	-	.	-	-	-
Cc1c(OCC(N)=O)ccc2c(-c3ccccc3)cc(=O)oc12	58.1	-	-	-	-	-	47.3	-	-
CCOCC(=O)Nc1cccc(-c2nc3cccnc3s2)c1C	-	-	-	-	-	-	.	.	.
Cc1cccc(C)c1NC(=O)CS(=O)CC(=O)Nc1ccc(N2CCOCC2)cc1 (stereo not given)	-	-	-	-	-	-	.	.	.
O=C(CCOc1ccc(F)cc1)Nc1nccs1	-	-	-	-	-	-	.	.	.
NC(=O)C1C2CCC(C2)C1C(N)=O (stereo not given)	-	-	-	-	-	.	.	.	.
O=C(CN1C(=O)S/C(=C\c2ccc(-c3cc(C(=O)O)ccc3Cl)o2)C1=O)Nc1ccc2c(c1)OCO2	169	-	-	-	.	.	-	-	-
COc1ccc(N/C=C\C(=O)c2ccc3c(c2)OCO3)cc1	-	-	-	-	-	-	.	.	.
Cc1cc(NC(=O)c2sc3ccccc3c2O)no1	-	-	-	-	-	.	.	.	.
O=[N+]([O-])c1ccc(O)c(/C=N/n2cnc3ccccc32)c1	-	-	-	-	-	-	.	.	.
CCCCC1=CC2=CC(=O)C(C)(OC(=O)C3CCCC3)C(=O)C2=CO1 (stereo not given)	42	-	-	-	-	-	46	-	-
CCCS(=O)(=O)NC(=O)C1(C)CCCN(C(=O)c2ccc(OC)cc2OC)C1 (stereo not given)	-	-	-	-	.	.	.	.	.
SMILES	Rpn11 inh	HNF4A DNA FP	CSN deneddyl inh	SENP1 inh	ATG4B inh	TPT1 inhibitor	Rpn11 inh conf	MMP-2 inh	Thrombin FP
COC(=O)c1ccc2nc(-c3cccc(Cl)c3)c(Cc3ccccc3OC)n2c1	-	-	-	-	.	.	.	.	.
CCOc1ccc(/C=C2\SC(=S)N(CCC(=O)Nc3ccc(C(=O)O)cc3)C2=O)cc1	44	-	-	-	-	-	-	-	-
O=C(CN1C(=O)C2C3C=CC(C3)C2C1=O)Nc1nc(SCc2ccc(Cl)cc2)n[nH]1 (stereo not given)	112	-	-	-	-	-	-	-	-
O=C1NC(=S)N/C1=C/C=C/c1ccccc1	-	-	-	-	-	-	.	.	.
COCCOC(=O)C1=C(C)NC(=O)NC1c1ccc(-c2cc(Cl)ccc2Cl)o1 (stereo not given)	46	-	-	-	-	-	-	-	-
O=c1cc(-c2cccc(F)c2)oc2ccccc12	41	-	-	-	-	.	-	-	-
NS(=O)(=O)c1ccc(NC(=O)c2ccc(-c3ccccc3)cc2)cc1	101	-	-	-	-	.	119	-	-
CCS(=O)(=O)N1N=C(c2ccc(NS(C)(=O)=O)cc2)CC1c1ccccc1 (stereo not given)	82	86	35	-	-	-	153	-	139
NC(=O)c1ccc(NS(=O)(=O)c2ccc(S(=O)(=O)N3CCCC3)cc2)cc1	-	-	-	-	.	.	.	.	.
COc1cc(/C=C2\C(=N)N3N=C(C)SC3=NC2=O)cc(OC)c1OCCOc1ccccc1C	-	-	-	-	-	-	.	.	.
O=C(NC(=S)Nc1cccc(NC(=S)NC(=O)c2ccccc2)c1)c1ccccc1	40	-	-	-	-	.	-	49	-
COc1ccc(C(=O)N(c2c(C)cccc2C)C(COC(C)=O)COC(C)=O)cc1	.	-	-	-	.	.	.	.	.
C=CCn1nc([N+](=O)[O-])nc1Sc1cccc2cccnc12	67	-	-	-	-	-	-	-	-
Cc1cc(N(C)C)ccc1N=Nc1ccc(N)cc1	48	-	-	-	-	-	-	-	-
COc1ccc(C(=O)Nc2ccc(/C(C)=N/NC(=O)c3ccncc3)cc2)cc1	85	-	-	-	.	-	45	-	-
COC(CN(C)S(=O)(=O)c1cc2c3c(c1)CCC(=O)N3CCC2)OC	-	-	-	-	-	-	.	.	.
